Reference: ChEMBL document CHEMBL4834390, “Nanomolar-Potency 1,2,4-Triazoloquinoxaline Inhibitors of the Kidney Urea Transporter UT-A1” (J Med Chem, 2018)
pIC50: −log10 of the molar value. The source made the active and inactive calls. The calls are words filed in the database; no cut-off is given here.

Columns and labels:
Urea transporter 2 = molecular target: T1, Urea transporter 2 (Rattus norvegicus, UniProt Q62668); assay: Inhibition of rat UT-A1 expressed in MDCK cells incubated for 15 mins by fluorescence plate reader assay; type: cell-based
T1 sequence (Q62668 whole entry): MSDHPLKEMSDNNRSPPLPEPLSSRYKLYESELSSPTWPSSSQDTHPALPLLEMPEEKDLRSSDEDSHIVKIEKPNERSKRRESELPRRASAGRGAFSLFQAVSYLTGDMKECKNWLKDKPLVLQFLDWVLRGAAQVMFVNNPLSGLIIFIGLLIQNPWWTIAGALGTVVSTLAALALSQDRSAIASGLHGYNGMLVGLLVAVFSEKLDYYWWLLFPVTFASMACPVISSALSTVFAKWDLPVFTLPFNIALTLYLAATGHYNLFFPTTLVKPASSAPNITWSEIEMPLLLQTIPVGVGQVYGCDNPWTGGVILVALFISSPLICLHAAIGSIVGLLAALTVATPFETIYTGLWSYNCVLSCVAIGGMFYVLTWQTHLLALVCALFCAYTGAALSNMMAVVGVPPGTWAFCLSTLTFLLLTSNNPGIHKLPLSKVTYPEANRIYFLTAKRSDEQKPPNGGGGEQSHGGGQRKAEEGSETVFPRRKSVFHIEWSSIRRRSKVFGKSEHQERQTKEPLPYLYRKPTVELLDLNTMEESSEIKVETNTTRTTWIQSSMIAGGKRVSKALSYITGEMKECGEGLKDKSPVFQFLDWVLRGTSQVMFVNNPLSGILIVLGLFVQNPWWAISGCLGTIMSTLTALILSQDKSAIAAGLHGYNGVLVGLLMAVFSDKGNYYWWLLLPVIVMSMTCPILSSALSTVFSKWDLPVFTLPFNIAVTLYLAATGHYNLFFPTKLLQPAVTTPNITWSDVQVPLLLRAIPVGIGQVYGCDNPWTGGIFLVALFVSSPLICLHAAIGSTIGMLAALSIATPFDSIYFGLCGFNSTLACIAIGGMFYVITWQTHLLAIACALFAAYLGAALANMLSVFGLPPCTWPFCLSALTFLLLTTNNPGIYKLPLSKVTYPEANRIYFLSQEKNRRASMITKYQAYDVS

Urea transporter 1 = molecular target: T2, Urea transporter 1 (Rattus norvegicus, UniProt P97689); assay: Inhibition of rat UT-B incubated for 15 mins
T2 sequence (P97689 whole entry): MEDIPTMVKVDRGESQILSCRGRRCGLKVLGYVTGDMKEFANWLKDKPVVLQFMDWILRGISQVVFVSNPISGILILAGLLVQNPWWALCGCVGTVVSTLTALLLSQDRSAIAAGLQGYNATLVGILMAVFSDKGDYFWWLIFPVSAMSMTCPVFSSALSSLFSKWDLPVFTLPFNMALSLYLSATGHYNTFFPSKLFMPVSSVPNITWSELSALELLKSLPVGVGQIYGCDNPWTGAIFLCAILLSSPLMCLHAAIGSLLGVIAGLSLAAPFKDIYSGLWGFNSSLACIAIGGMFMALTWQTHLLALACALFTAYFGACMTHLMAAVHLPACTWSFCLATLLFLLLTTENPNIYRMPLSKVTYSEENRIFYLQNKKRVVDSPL
Outline: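 Rat whole blood diluted to ~1.5% hematocrit in PBS with 1.25 M acetamide and 5 mM glucose; compound incubated 15 min, then cells mixed into isomolar buffer; lysis read by absorbance at 710 nm. Isomolar buffer as non-lysed and 0.7 mM phloretin as lysed control; % lysis computed from these; mean ± SEM, n = 3.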

[1] = Metabolic stability in Sprague-Dawley rat liver microsomes assessed as compound remaining at 5 uM preincubated for 5 mins followed by NADPH addition and measured at 15 mins by LC/MS analysis; type: ADME, Microsome; conditions: time 20 min, read-out: Stabilty
Outline: (§1)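 Compound at 5 µM preincubated 5 min at 37 °C with male Sprague-Dawley rat liver microsomes (1 mg protein/mL) in 0.1 M PBS pH 7.4. 1 mM NADPH then added, incubation continued at 37 °C for set times, then chilled and EtOAc-extracted. Parent compound measured by LC/MS as peak area/internal standard ratio; mean ± SEM, n = 3.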

[2] = molecular target: T3, Urea transporter 2 (Rattus norvegicus) (UniProt Q62668); assay: Noncompetitive inhibition of rat UT-A1 expressed in MDCK cells assessed as inhibition of urea transport; type: cell-based
T3 sequence (whole entry): T1 sequence (Q62668 whole entry)

[3] = molecular target: T3, Urea transporter 2 (Rattus norvegicus); assay: Reversible inhibition of rat UT-A1 expressed in MDCK cells at 0.5 uM incubated for 15 mins followed by compound washing for 15 mins; type: cell-based
Outline: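 MDCK cells stably expressing rat UT-A1, AQP1 and YFP sensor incubated with 0.5 µM compound for 15 min, washed with PBS for 15 min, then assayed for UT-A1 urea transport by fluorescence plate reader.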

[4] = molecular target: T3, Urea transporter 2 (Rattus norvegicus); assay: Inhibition of rat UT-A1 expressed in MDCK cells at 0.5 uM by fluorescence plate reader assay; type: cell-based; conditions: time 100-500 sec
Outline: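 MDCK cells stably expressing rat UT-A1, human AQP1 and YFP volume sensor; compound at 0.5 µM added at different times before assay; urea transport followed by YFP fluorescence on a plate reader; DMSO as 0% and phloretin as 100% inhibition.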

MDCK = assay: Cytotoxicity against dog MDCK cells at 10 uM after 24 hrs by alamar blue assay; type: cell-based, Canis lupus familiaris
Outline: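 MDCK cells stably co-expressing rat UT-A1, YFP-H148Q/V163S and human AQP1 grown 24 h at 37 °C, then exposed to compound at 10 µM for 24 h; viability read by AlamarBlue; mean ± SEM, n = 3.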

Rattus norvegicus [5] = assay: Diuretic activity in Wistar rat assessed as reduction in urine osmolality at 4 mg/kg, iv after 3 hrs; type: functional, organism-based
Outline: (§2)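 Male Wistar rats (250–300 g), acclimated in metabolic cages 3 days (6 h/day). Urine voided spontaneously over 3 h before dosing, then 4 mg/kg iv via catheter in saline with 20% dimethylacetamide and 1.28 mg/mL NaOH, or vehicle. Urine collected 3 h after dosing; volume and osmolality compared with pretreatment (paired t-test); mean ± SEM, n = 4.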

[6] = Metabolic stability in Sprague-Dawley rat liver microsomes assessed as compound remaining at 5 uM preincubated for 5 mins followed by NADPH addition and measured at 30 mins by LC/MS analysis; type: ADME, Microsome; conditions: time 35 min, read-out: Stabilty; outline: as §1
Rattus norvegicus [7] = assay: Diuretic activity in Wistar rat assessed as increase in urine volume at 4 mg/kg, iv after 3 hrs; type: functional, organism-based; outline: as §2
[8] = Drug concentration in Wistar rat serum at 4 mg/kg, iv after 3 hrs by LC/MS analysis; type: ADME, organism-based
Outline: (§3)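 Male Wistar rats (250–300 g) dosed 4 mg/kg iv in saline containing 20% dimethylacetamide and 1.28 mg/mL NaOH. Tail-vein blood taken at 15, 30, 60, 120, 180 min without anticoagulant, serum separated; urine collected 3 h in metabolic cages; samples frozen at –20 °C. LC/MS (ESI positive) quantitation against standards spiked into control rat urine or plasma.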

[9] = Drug concentration in Wistar rat urine at 4 mg/kg, iv after 3 hrs by LC/MS analysis; type: ADME, organism-based; conditions: read-out: Ct; outline: as §3

Structure (SMILES) | pIC50 (Urea transporter 2) | also measured
CC(=O)Nc1ccc(-c2noc(C3CCCN(C(=O)c4ccccc4F)C3)n2)cc1 (stereo unspecified) | 5.52 | pIC50 (Urea transporter 1): < 4.30
COc1ccc(C)cc1S(=O)(=O)Nc1ccc(Oc2nc3ccccc3n3cnnc23)cc1 | 5.96 | 
O=S(=O)(Nc1ccc(Oc2nc3ccccc3n3cnnc23)cc1)c1ccccc1Cl | 5.30 | 
CCCCc1nnc2c(Oc3ccc(NS(=O)(=O)c4cc(C)ccc4C)cc3)nc3ccccc3n12 | 6.10 | 
CCCc1nnc2c(Oc3ccc(NS(=O)(=O)c4cc(C)ccc4OC)cc3)nc3ccccc3n12 | 6.40 | 
COc1ccc(-c2cccc(-c3ccn(Cc4csc(C)n4)n3)c2)nn1 | 5.82 | pIC50 (Urea transporter 1): 4.51
COC(=O)c1sc2nc3c(cc2c1N)CN(Cc1ccccc1)CC3 | 5.52 | pIC50 (Urea transporter 1): 5.52
COc1ccc(Cl)c(S(=O)(=O)Nc2ccc(Nc3nc4ccccc4n4cnnc34)cc2)c1 | < 4.70 | 
O=S(=O)(Nc1ccc(Oc2nc3ccccc3n3cnnc23)cc1)c1ccccc1OC(F)(F)F | 4.70 | 
COc1ccc(Cl)cc1S(=O)(=O)Nc1cccc(Oc2nc3ccccc3n3cnnc23)c1 | < 4.70 | 
CCOc1nnc2c(Oc3ccc(NS(=O)(=O)c4cc(C)ccc4OC)cc3)nc3ccccc3n12 | 5.82 | 
Cc1ccc(C)c(S(=O)(=O)Nc2ccc(Oc3nc4ccccc4n4c(C)nnc34)cc2)c1 | < 4.70 | 
CCCCc1nnc2c(Oc3ccc(NS(=O)(=O)c4cc(C)ccc4OC)cc3)nc3ccccc3n12 | 6.40 | 
Cc1ccc(C)c(S(=O)(=O)Nc2ccc(Oc3nc4ccccc4n4cnnc34)cc2)c1 | 5.82 | 
COc1ccc(Cl)cc1S(=O)(=O)Nc1ccc(Nc2nc3ccccc3n3cnnc23)cc1 | < 4.70 | 
COc1ccc(Cl)c(S(=O)(=O)Nc2cccc(Nc3nc4ccccc4n4cnnc34)c2)c1 | < 4.70 | 
Cc1ccccc1S(=O)(=O)Nc1ccc(Oc2nc3ccccc3n3cnnc23)cc1 | 5.10 | 
CCCc1nnc2c(Oc3ccc(NS(=O)(=O)c4cc(C)ccc4C)cc3)nc3ccccc3n12 | 6.30 | 
COc1ccc(Cl)cc1S(=O)(=O)Nc1ccc2nc(SC)sc2c1 | 5.30 | pIC50 (Urea transporter 1): 5.00
O=C(Nc1ccon1)c1cc(-c2ccccc2)nc2ccccc12 | 5.70 | pIC50 (Urea transporter 1): < 4.00
COc1ccc(Cl)c(S(=O)(=O)Nc2cccc(Oc3nc4ccccc4n4cnnc34)c2)c1 | < 4.70 | 
CCc1nnc2c(Oc3ccc(NS(=O)(=O)c4cc(C)ccc4C)cc3)nc3ccccc3n12 | 6.12 | 
O=S(=O)(Nc1ccc(Oc2nc3ccccc3n3cnnc23)cc1)c1cccc(Cl)c1 | < 4.70 | 
COc1ccc(Cl)c(S(=O)(=O)Nc2ccc(Oc3nc4ccccc4n4cnnc34)cc2)c1 | < 4.70 | 
COc1ccc(Cl)cc1S(=O)(=O)Nc1cccc(O)c1 | 5.22 | pIC50 (Urea transporter 1): 4.85

Second part, led by results:

pIC50 (Urea transporter 2) | Structure (SMILES) | also measured
< 4.70 | COc1ccc(Cl)cc1S(=O)(=O)Nc1ccc(Oc2nc3cc(Cl)c(Cl)cc3n3cnnc23)cc1 | 
6.40 | CCCc1nnc2c(Oc3ccc(NS(=O)(=O)c4cc(Cl)ccc4OC)cc3)nc3cc(C)c(C)cc3n12 | remaining at 0.25 h, 5 µM [1]: 25%
6.22 | Cc1ccc(C)c(S(=O)(=O)Nc2ccc(Oc3nc4ccccc4n4c(C(C)C)nnc34)cc2)c1 | 
5.82 | COc1ccc(C)cc1S(=O)(=O)Nc1ccc(Oc2nc3cc(F)c(F)cc3n3cnnc23)cc1 | 
5.92 | CCOc1nnc2c(Oc3ccc(NS(=O)(=O)c4cc(Cl)ccc4OC)cc3)nc3ccccc3n12 | 
< 4.70 | COc1ccc(C)cc1S(=O)(=O)Nc1ccc(Oc2nc3ccccc3n3c(C)nnc23)cc1 | 
< 4.70 | COc1ccc(Cl)cc1S(=O)(=O)Nc1ccc(Oc2nc3ccccc3n3c(C)nnc23)cc1 | 
6.82 | CCCc1nnc2c(Oc3ccc(NS(=O)(=O)c4cc(Cl)ccc4OC)cc3)nc3ccccc3n12 | inhibition [2]: Active; inhibition [3]: Active; remaining at 0.25 h, 5 µM [1]: 40%; inhibition [4]: Active; Activity (MDCK): Non-Toxic; pIC50 (Urea transporter 1): 5.70
5.92 | COc1ccc(Cl)cc1S(=O)(=O)Nc1ccc(Oc2nc3cc(F)c(F)cc3n3cnnc23)cc1 | 
5.85 | CCc1nnc2c(Oc3ccc(NS(=O)(=O)c4cc(Cl)ccc4OC)cc3)nc3cc(C)c(C)cc3n12 | 
6.70 | CCCCc1nnc2c(Oc3ccc(NS(=O)(=O)c4cc(Cl)ccc4OC)cc3)nc3ccccc3n12 | 
6.52 | CCCc1nnc2c(Oc3ccc(NS(=O)(=O)c4cc(Cl)ccc4OC)cc3)nc3cc(F)c(F)cc3n12 | Activity (Rattus norvegicus [5]): Active; remaining at 0.5 h, 5 µM [6]: 60%; Activity (MDCK): Non-Toxic; Activity (Rattus norvegicus [7]): Active; concentration at 3 h [8]: > 2 µM; pIC50 (Urea transporter 1): 6.10; concentration at 3 h [9]: 6 µM
6.30 | CCc1nnc2c(Oc3ccc(NS(=O)(=O)c4cc(Cl)ccc4OC)cc3)nc3ccccc3n12 | 
6.10 | COc1ccc(Cl)cc1S(=O)(=O)Nc1ccc(Oc2nc3ccccc3n3cnnc23)cc1 | Activity (MDCK): Non-Toxic; pIC50 (Urea transporter 1): 5.40
6.15 | CCc1nnc2c(Oc3ccc(NS(=O)(=O)c4cc(C)ccc4OC)cc3)nc3ccccc3n12 | 
5.57 | COc1ccc(Cl)cc1S(=O)(=O)Nc1ccc(Oc2nc3cc(C)c(C)cc3n3cnnc23)cc1 | 
6.52 | COc1ccc(Cl)cc1S(=O)(=O)Nc1ccc(Oc2nc3ccccc3n3c(C(C)C)nnc23)cc1 | 
5.92 | COc1ccc(Cl)cc1S(=O)(=O)Nc1ccc(Oc2nc3cc(C)c(C)cc3n3c(C(C)C)nnc23)cc1 | 
6.30 | COc1ccc(C)cc1S(=O)(=O)Nc1ccc(Oc2nc3ccccc3n3c(C(C)C)nnc23)cc1 | 
